# Screening data (PubChem)
# ARNT TACC3 PPI = disrupts binding between human ARNT and TACC3; Q9Y6A5; AlphaScreen His-ARNT PAS-B/GST-TACC3 binding, luminescence; TACC3 fragment carries E629A point mutation; inhibition, % at 9.99 µM; actives 0.66% (n = 390,000);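 active = mean inhibition of replicates at least 50% and at least half of replicates each reaching 50%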;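 also: 0% = complete ARNT plus TACC3 wells and 100% = ARNT alone without TACC3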
# TCR CD3 inh = blocks the human TCR-CD3 interaction | TAMRA-labeled TCR probe fluorescence, biochemical | inhibition, % at 9.4 µM | actives 0.37% (n = 360,000) | AID 651800; in the data active = inhibition above about 19%;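 also: recombinant mutant TCR 2C K166C tagged with TAMRA read by polarization; 0% = receptor in buffer alone and 100% = receptor with positive control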
# HTRA1 inhibitor = HTRA1 (human) protease inhibition | Q92743 | recombinant HTRA1, FP-rhodamine activity-based probe, fluorescence polarization | inhibition, % at 5.96 µM | actives 0.5% (n = 340,000); in the data active = inhibition above about 36%;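 also: 0% = enzyme with DMSO and 100% = wells lacking enzyme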
# mABHD4 FP = inhibits mouse alpha/beta hydrolase domain 4; Q8VD66; purified mABHD4, FP-Rh probe fluorescence polarization; inhibition, % at 8.92 µM; actives 0.54% (n = 370,000); AID 720543;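 active = inhibition exceeding the mean over every tested compound plus 3 SD, cut at about 30% in these data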;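 also: 0% = plate median of compound wells and 100% = S159A mutant with DMSO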
# Target sequence (Q8VD66 whole entry, looked up, the tested form may be a part): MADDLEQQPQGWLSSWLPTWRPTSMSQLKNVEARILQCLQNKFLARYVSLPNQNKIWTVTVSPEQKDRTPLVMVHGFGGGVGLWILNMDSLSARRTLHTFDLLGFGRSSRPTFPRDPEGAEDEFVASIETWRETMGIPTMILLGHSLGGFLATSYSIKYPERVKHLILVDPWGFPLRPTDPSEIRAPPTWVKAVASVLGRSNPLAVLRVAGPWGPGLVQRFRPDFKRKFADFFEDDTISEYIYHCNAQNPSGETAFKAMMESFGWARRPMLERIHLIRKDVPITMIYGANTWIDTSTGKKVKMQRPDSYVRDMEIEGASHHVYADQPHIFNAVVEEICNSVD
#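 assay system = mABHD4 protein | compound dosing = single nominal dose of 8.92 µM, 0.89% DMSO final | read-out basis = percent inhibition of probe binding, normalized to plate controls | schedule = Enzyme–compound pre-incubation 45 min, then probe 60 min, both 25 °C | detection = fluorescence polarization, excitation 525 nm, emission 598 nm, BODIPY TMR filters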
# SIAE inh = inhibitors of human sialic acid acetylesterase SIAE; inhibition, % at 9.66 µM; AID 1053197; Q9HAT2; SIAE FP-Rh probe binding, fluorescence polarization; actives 0.69% (n = 370,000);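 active = inhibition above a cutoff: mean of compounds within the control limits plus 3 SD of those, cut at about 17% in these data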;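 also: 0% = plate median of compound wells and 100% = probe without SIAE protein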
# SIAE inh conf = confirmation of human SIAE inhibitors | AID 1117263 | inhibition, % at 9.66 µM | actives 13% (n = 2,300) | shares compounds with SIAE inh | SIAE FP-Rh activity-based probe, fluorescence polarization;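 active = mean inhibition of the replicates above the hit cutoff set in the primary screen, cut at about 17% in these data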;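 also: 0% = SIAE with DMSO and probe and 100% = probe without SIAE; inhibitors lower polarization as more probe stays unbound to SIAE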
# The depositor's hits bear a star; . = no result shown. Shown are actives, neighbours in structure and some others; about 1.8% of the full set was active somewhere.
SMILES,ARNT TACC3 PPI,TCR CD3 inh,HTRA1 inhibitor,mABHD4 FP,SIAE inh,SIAE inh conf
S=c1[nH]nc(-c2ccncc2)n1/N=C/C=C/c1ccco1,-1,4,8,17,19*,2
O=C(NC1CCC1)[C@@H]1[C@@H](CO)[C@@H]2Cn3c(cccc3=O)[C@@H]2N1CCc1ccccc1,-1,.,.,.,.,.
C[C@@H]1CCCCO[C@H](CN(C)C(=O)C2CCCCC2)[C@H](C)CN([C@H](C)CO)C(=O)c2cc(NC(=O)Cc3ccccc3)ccc2O1,-5,.,.,.,.,.
CO[C@@H]1CN(C)C(=O)c2cc(NS(C)(=O)=O)ccc2OC[C@H](C)N(CC2CCCCC2)C[C@H]1C,3,.,.,.,.,.
O=[N+]([O-])c1cccc(N/N=C/c2ccc(N3CCOCC3)cc2)c1,.,-10,26,8,18*,6
CCOCCCNC(=S)Nc1ccc2nc(N3CCOCC3)cc(C)c2c1,-8,-2,7,6,17*,2
O=C(N/N=C/c1cn(-c2ccccc2)nc1-c1ccccc1)c1ccco1,1,-2,-44,-14,21*,3
C[C@@H]1CN([C@@H](C)CO)C(=O)c2cc(NC(=O)C3CCCCC3)ccc2O[C@@H]1CN(C)C(=O)Nc1ccccc1,-2,.,.,.,.,.
COCCNC(=O)c1oc2ccc3c(c2c1C)C(O)CC(C)(C)O3 (configuration not stated),8,4,4,-2,-6,.
CCOc1cccc(/C=N/N2CCN(c3ccc(Cl)cc3)CC2)c1O,1,0,-25,2,21*,1
Cc1ccc(S(=O)(=O)N2CCC(C(=O)NCCCN3CCOCC3)CC2)cc1C,-3,-3,4,-1,18*,3
CC(C)(C)c1ccccc1NC(=O)COC(=O)CN1C(=O)NC2(CCCC2)C1=O,3,7,5,1,21*,4
O=C(NCc1ccccc1)c1ncn(Cc2ccccc2)c1C(=O)NCc1ccccc1,-10,0,-3,-2,-3,.
CN(C)S(=O)(=O)c1cccc(C(=O)NC2CCSc3ccccc32)c1 (configuration not stated),4,3,1,4,25*,-4
Cc1ccc(-n2c(CNc3ccc(F)cc3)nnc2SCC(=O)O)cc1,.,4,.,2,20*,4
COc1ccccc1NC(=S)N/N=C1\CC(C)(C)Oc2ccc(O)cc21,-4,-6,0,15,34*,12
CC1=CC(C)(C)Nc2ccc(OC(=O)CN3C(=O)c4ccccc4C3=O)cc21,-2,-2,-1,18,4,.
C[C@@H]1CN([C@@H](C)CO)C(=O)c2cc(NC(=O)C3CCCCC3)ccc2O[C@@H](C)CCCCO[C@H]1CN(C)S(=O)(=O)c1ccc(F)cc1,-2,.,.,.,.,.
O=C(CC[C@H]1O[C@@H](n2cnc3c(NC(=O)c4ccccc4)ncnc32)[C@H](O)[C@@H]1O)NCC1CCN(Cc2ccccc2)CC1,.,2,.,8,34*,27*
Cc1cc(/C=N/NC(=O)c2ccncc2)c(C)n1-c1ccccc1,28,8,11,3,1,.
Cc1ccc(S(=O)(=O)N(C)c2ccccc2C(=O)N2CCCC2)cc1,-4,2,5,4,17*,5
Cn1c(=O)c(Nc2ccc(Cl)cc2)c2c3c(cccc31)C(=O)c1ccccc1-2,.,42*,.,42*,31*,35*
COc1ccc(-c2[nH]c(-c3ccc4c(c3)OCO4)nc2-c2ccccc2)cc1,5,0,18,15,21*,4
CNC(=S)N(Cc1cccs1)Cc1cc2cc(OC)ccc2[nH]c1=O,-2,7,0,13,42*,73*
CCCN(CCC)CC(O)Cn1cc(/C=C/C(=O)c2cccs2)c2ccccc21 (configuration not stated),-3,1,-16,7,7,.
SMILES,ARNT TACC3 PPI,TCR CD3 inh,HTRA1 inhibitor,mABHD4 FP,SIAE inh,SIAE inh conf
Clc1ccc(/C=N/Nc2ncnc3ccccc23)cc1Cl,0,3,2,-2,27*,-23
O=C(Nc1ccc(N2CCOCC2)cc1)c1ccc([N+](=O)[O-])cc1,1,6,2,5,17*,-1
Oc1ccc(Br)cc1/C=N/NC(=S)NCCc1ccccc1,.,9,22,-5,18*,10
C=C(C)c1cccc(C(C)(C)NC(=O)Nc2ccc(C(C)=O)cc2)c1,-1,0,-21,-26,-11,.
COC(=O)c1sc(-c2ccccc2)cc1NC(=O)C1CC1,-4,9,-24,-10,0,.
O=C(Cc1c[nH]c2ccccc12)Nc1ccc(Nc2cccnc2)c(-c2ccc(Cl)c(Cl)c2)c1,.,2,.,22,10,.
O=C(N[C@@H]1C=C[C@@H](CC(=O)N2CCOCC2)O[C@@H]1CO)c1ccc2c(c1)OCO2,-6,.,.,.,.,.
O=C(Nc1nnc(-c2ccco2)o1)c1cccc2ccccc12,17,10,3,4,-2,.
COc1cccc(S(=O)(=O)Nc2ccc3c(c2)[C@H]2C[C@H](CC(=O)NCc4ccccc4F)O[C@H](CO)[C@H]2O3)c1,8,.,.,.,.,.
CCCC#Cc1cnc2c(c1)C(=O)N([C@@H](C)CO)C[C@@H](C)[C@@H](CN(C)C(=O)Nc1ccccc1OC)O2,1,.,.,.,.,.
CCOC(=O)CC[C@H]1CC[C@]2(CCCN(C(=O)c3cccnc3)C2)O1,.,.,.,1,30*,-2
COc1cc(-c2nnc(CSc3nnc(Nc4ccc(Oc5ccccc5)cc4)s3)o2)cc(OC)c1OC,-8,1,-35,-20,19*,-15
COc1ccc(S(=O)(=O)N[C@H]2C=C[C@H](CC(=O)NCCc3ccncc3)O[C@H]2CO)cc1,11,.,.,.,.,.
COCCNC(=O)C[C@@H]1C[C@H]2c3cc(NC(=O)Nc4ccc(C(F)(F)F)cc4)ccc3O[C@H]2[C@H](CO)O1,30,.,.,.,.,.
COc1ccc(NC(=S)N/N=C2\CC(C)(C)Oc3ccc(O)cc32)cc1,.,8,10,7,35*,28*
COc1ccccc1/C=N/NC(=O)CC(=O)NCc1cccnc1,2,7,-2,1,2,.
Cc1[nH]c(C)c(C(=O)/C=C/c2ccc([N+](=O)[O-])cc2)c1C,0,-1,17,15,25*,3
O=C(Nc1ccc2c(c1)[C@H]1C[C@@H](CC(=O)N3CCCCC3)O[C@H](CO)[C@H]1O2)c1ccc2c(c1)OCO2,2,.,.,.,.,.
C[C@H]1CN([C@@H](C)CO)S(=O)(=O)c2ccc(C#CCN(C)C)cc2O[C@H]1CN(C)CC1CC1,1,.,.,.,.,.
